This is a sample that favours compounds with a hit; in the whole collection about 1.7% have one here.
Efflux pump inh – inhibitors of Candida efflux pumps in yeast, primary screen, S. cerevisiae, Nile Red, multiplex; S. cerevisiae Candida pump triplex; hit rate 0.44% among 330,000; AID 485275, 2010; inhibition, % at 10 µM;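 active means plate passing quality check with inhibition over a set limit, or well fluorescence over plate mean plus 4 SD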;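 further: Nile Red retained in pooled yeast measured as flow cytometry median fluorescence; 0% = buffer negative control and 100% = Enniatin B positive control; higher means more Nile Red kept so more efflux inhibition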
Arr AP2 block – inhibitors of beta-arrestin/AP2 binding, primary screen, biochemical, GPCR trafficking, flow cytometry; beta-arrestin 1 C-terminal peptide binding to AP2 beta2-adaptin appendage (human); inhibition, % at 10 µM; hit rate 0.31% among 340,000; FITC-arrestin peptide / GST-AP2 beads; AP2 beta2 appendage carries R879A mutation; AID 504490, 2011;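 active means inhibition above a set limit, near 3 SD of compounds lacking own fluorescence, cut at about 54% in these data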;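 further: plate controls were DMSO wells for no effect and 5 µM unlabelled arrestin peptide for full effect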
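Material – AP2 appendage R879A on GSH beads · Buffer or medium – PBS with 0.05% Tween 20 and 0.1% BSA · Probe or stimulus – fluorescein-tagged arrestin peptide at 50 nM final · Incubation – compound with beads 12 min RT, then probe 1 h RT · Detection – high-throughput flow cytometry of beads, ex 488, em 535 nm · Evaluation – percent response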
Neddyl block – inhibitors of cullin neddylation, primary screen, biochemical, TR-FRET, uHTS, NAE and Ubc12 | NEDD8-conjugating enzyme Ubc12 (Homo sapiens) + NEDD8-activating enzyme E1 regulatory … | hit rate 0.58% among 360,000 | inhibition, % at 25 µM; in the data active means inhibition above about 36%
DSG3 Ab inh – inhibitors of pemphigus antibody binding to DSG3, primary screen, biochemical, bead-based, flow cytometry, scFv-GFP | binding (percent of control), % at 10 µM | DSG3-coupled beads, scFv-anti-DSG3-GFP binding; stronger effect = lower value | hit rate 0.48% among 310,000 | AID 588358, 2011 | Desmoglein-3 (Homo sapiens), P32926;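 active means binding more than 3 SD below its plate's average and above zero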
Arr-AP2 CP1 – inhibitors of arrestin peptide binding to AP2, confirmation, biochemical, cherry pick 1, flow cytometry beads | inhibition, % at 10 µM | AID 504908, 2011 | shares compounds with Arr AP2 block | hit rate 2% among 1,300 | GST-AP2 beads, FITC arrestin peptide binding; GST-fused beta2-adaptin appendage, R879A mutant;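 active means inhibition above a set limit, roughly 3 SD of non-fluorescent compound noise, cut at about 38% in these data; inactive means inhibition at or below that limit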;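 further: loss of bead fluorescence from 50 nM FITC arrestin peptide bound to appendage; 0% = negative control wells and 100% = excess unlabelled arrestin peptide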
GST GSH counter – GST-fluorescein capture on glutathione beads, confirmation, artefact control for arrestin-AP2 inhibitor project, biochemical, cherry pick 1, flow cytometry. GST-fluorescein binding to GSH beads, fluorescence, counter-screen. inhibition, % at 10 µM. shares compounds with Arr AP2 block. hit rate 2% among 1,300;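 active means inhibition above 50%, about 3 SD of the inhibition seen with non-fluorescent compounds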;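 further: fluorescein maleimide labelled GST captured on 4 micron glutathione beads; higher means more loss of bead fluorescence from quenching or blocked binding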
* hit, by the source's call; · = no result given.

SMILES	Efflux pump inh	Arr AP2 block	Neddyl block	DSG3 Ab inh	Arr-AP2 CP1	GST GSH counter
Cc1ccc(N(C(=O)CNC(=O)c2ccco2)C(C(=O)NC2CCCC2)c2ccncc2)cc1F (centres undefined)	0	23	-7	·	·	·
CCCn1c(-c2cccc(F)c2)nc2c1c(=O)[nH]c(=O)n2Cc1ccccc1	0	22	14	105	·	·
CCOc1ccc(C(=O)NC(=S)Nc2ncccc2C)cc1[N+](=O)[O-]	0	58*	-11	95	-11	-10
CC12CCC(=O)N1C(C(=O)N1CCN(S(=O)(=O)c3cccc(C(F)(F)F)c3)CC1)CS2 (centres undefined)	0	57*	-2	113	-1	-4
COc1ccc(NC(=O)Cn2cnc3sc(C)c(S(=O)(=O)N4CCOCC4)c3c2=O)cc1Cl	0	1	-13	·	·	·
Cc1[nH]c2ccccc2c1C(=O)NS(=O)(=O)Nc1ccc(Cl)cc1	0	3	17	97	·	·
COc1cc(OC)c(NC(=O)CC(C)=O)cc1Cl	0	4	-3	·	-6	-1
CCN1C(=O)[C@H]2[C@@H](c3ccc(-c4ccc(C(C)=O)cc4)cc3)N[C@@](C)(C(=O)OC)[C@H]2C1=O	0	21	-41	103	·	·
CC1CN(S(=O)(=O)c2ccc(C(=O)Nc3nc(-c4cc5ccccc5o4)cs3)cc2)CC(C)O1 (centres undefined)	0	107*	-27	84	-6	-2
O=C1C(Cl)=C(NC(=O)c2ccccc2)C(=O)C(Cl)=C1NC(=O)c1ccccc1	0	58*	6	103	75*	9
O=C(CNC(=O)N1CC(=O)Nc2ccccc21)NCc1ccc(Cl)cc1	0	4	2	98	·	·
Cc1ccc(C2CC(c3cccs3)=NN2C(=O)CCl)cc1 (centres undefined)	0	5	·	138	·	·
Cc1ccc(C(=O)N(CC(=O)NC2CCCC2)c2ccccc2C)s1	0	-38	-15	97	·	·
COc1cc(C(=O)Nc2cc(C(F)(F)F)ccc2N2CCOCC2)ccc1OCC(=O)N1CCOCC1	0	1	-2	102	·	·
CCOc1ccc(N2C(=O)c3ccccc3NC2(C)CC)cc1 (centres undefined)	0	-8	12	86	·	·
Cc1c(N(C(=O)Nc2ccccc2)C2=NCC(C)S2)c(=O)n(-c2ccccc2)n1C (centres undefined)	0	98*	5	101	-3	-1
CC(=O)C1=C(O)C(=O)N(CCc2c[nH]c3ccccc23)C1c1ccc(O)cc1 (centres undefined)	0	-3	-3	·	·	·
CCc1ccc(NC(=O)COC(=O)C2(c3ccc(Cl)cc3)CCCC2)cc1	0	6	-9	127	·	·
O=C(NCCc1ccc(S(=O)(=O)N2CCCC2)cc1)c1cccs1	0	87*	-5	102	1	1
O=C1CCCC2=C1C(c1cccs1)Nc1ccccc1N2 (centres undefined)	0	70*	-2	128	-4	-3
O=C(CSc1nc(O)c(C(c2ccccc2)c2ccccc2)c(=O)[nH]1)N1CCOCC1	0	68*	-2	123	-17	-6
COC(=O)c1c(NC(=O)CN2C(=O)NC3(CCc4ccccc4C3)C2=O)sc2c1CCCCC2 (centres undefined)	0	106*	-137	83	7	2
COc1ccc(/C=N/Nc2ccc([N+](=O)[O-])cc2S(=O)(=O)N2CCN(C)CC2)cc1	-13	102*	6	121	18	-4
CC(CN1CCCCC1)C(=O)NNC(=O)C12CC3CC(CC(C3)C1)C2 (centres undefined)	0	33	14	90	·	·
O=C1NC(c2ccc3c(c2)OCO3)Nc2ccccc21 (centres undefined)	0	-14	·	110	·	·
SMILES	Efflux pump inh	Arr AP2 block	Neddyl block	DSG3 Ab inh	Arr-AP2 CP1	GST GSH counter
Cc1ccc(-n2c(N)c(C(=O)Nc3c(C)n(C)n(-c4ccccc4)c3=O)c3nc4ccccc4nc32)cc1C	0	·	·	·	·	·
CC1CCN(S(=O)(=O)c2ccc(NC(=O)CN3C(=O)NC(C)(c4ccccc4)C3=O)cc2)CC1 (centres undefined)	0	1	6	101	·	·
O=C(/C=C/c1cccs1)N1CCC2(CC1)Oc1ccc(Cl)cc1C(=O)C21CC(c2ccc(Cl)cc2)=NO1 (centres undefined)	0	1	13	98	·	·
Cc1ccc(/C=C2\SC(=S)N(c3cccnc3)C2=O)cc1	0	-43	0	100	·	·
COc1ccccc1Nc1ncc(C(=O)N2CCC(C(N)=O)CC2)c2ccccc12	0	30	27	101	·	·
O=C(Nc1ccc([N+](=O)[O-])cc1Br)c1cccnc1	0	-1	-20	·	·	·
Cc1ccc(NC(=O)CC(=O)c2ccccc2)cc1C	0	12	7	114	4	0
CCN1C[C@@H]2[C@@H]3C(=O)N(Cc4ccccc4)C(=O)[C@@H]3[C@](CC)(C1=O)N2C(=O)c1ccc(C(C)(C)C)cc1	·	15	7	105	·	·
COc1ccc(CC(=O)Nc2ccc(-c3cn4cccc(C)c4n3)cc2)cc1OC	0	0	32	105	·	·
CCCCC(=O)Nc1nc2c(OC)cc([N+](=O)[O-])cc2s1	0	55*	-33	·	-12	-10
O=C(Cn1cc(C(F)(F)F)ccc1=O)OCC(=O)c1ccc[nH]1	0	14	1	93	·	·
Fc1cccc(F)c1/C=N/Nc1ccccn1	0	55*	-8	97	-4	-2
Cc1cc(N2CCCC2)nc2ccc(NC(=S)NC(C)C)cc12	0	-2	·	87	·	·
COc1cc2c(cc1NC(=O)C(C)NCc1ccccc1)oc1ccccc12 (centres undefined)	0	10	18	95	2	-5
COc1ccc(C(=O)N2CCN(Cc3cc(OC)ccc3OC)CC2)cc1	0	-9	1	100	·	·
Cc1ccc(C(=O)Nc2cccnc2)cc1S(=O)(=O)N1CCOCC1	0	22	-4	·	·	·
CCn1c(=O)n(CC)c2cc(N3CCCC3)c(NC(=O)c3ccccc3)cc21	0	8	30	95	-2	9
Clc1nccc(N2CCN(c3ccccc3Cl)CC2)n1	0	6	4	106	·	·
C=C(C)C(=O)Nc1cccc(C2=NOC3(C2)C[C@H](C(N)=O)N(C(=O)c2ccccc2C(=O)c2ccccc2)C3)c1 (some centres undefined)	0	1	-15	102	·	·
C[C@H]1CNC(=O)C(=O)N1C[C@H](Cc1ccc(O)cc1)NC(=O)CC12CC3CC(CC(C3)C1)C2	0	10	-17	·	·	·
CCOc1ccc(C(=O)NCC(=O)NNC(=O)CN(C)S(=O)(=O)c2ccc(Cl)cc2)cc1	0	25	9	97	·	·

Compound activity deposited in PubChem BioAssay by several laboratories.
